Experimental data reported in ChEMBL document CHEMBL4257473, “Design, synthesis and antibacterial evaluation of a polycationic calix[4]arene derivative alone and in combination with antibiotics” (Medchemcomm, 2018).
≈ marks a conversion by molar mass, not a printed value.

What was measured:
Assay type in all cases: functional
Staphylococcus aureus [1] = assay: Antibacterial activity against Staphylococcus aureus ATCC 6538 after 24 hrs by microbroth dilution method; conditions: ATCC 6538, 24 h
How it was run: (§1)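 Broth microdilution per NCCLS guidelines in Mueller Hinton broth, from overnight cultures. Final inoculum 5×10^5 CFU mL⁻¹. Calixarene tested at 1–1024 μg mL⁻¹, ofloxacin 0.06–2048, chloramphenicol 1–2048, tetracycline 0.03–128 μg mL⁻¹. Plates incubated 37 °C for 24 h. MIC is the lowest concentration with no visible growth. Triplicate, with growth control, and modal value reported.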

Staphylococcus aureus [2] = assay: Antibacterial activity against methicillin-resistant Staphylococcus aureus 15 after 24 hrs by microbroth dilution method; conditions: Staphylococcus aureus, 15, 24 h; how it was run: as §1
[3] = test system: Staphylococcus epidermidis; assay: Antibacterial activity against Staphylococcus epidermidis ATCC 35984 after 24 hrs by microbroth dilution method; conditions: ATCC 35984, 24 h
How it was run: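 Broth microdilution per NCCLS guidelines in Mueller Hinton broth, overnight culture inoculated at final 5×10^5 CFU mL⁻¹. Calixarene tested at 1-1024 µg mL⁻¹. Incubation 37 °C for 24 h. MIC taken as the lowest concentration with no visible growth. Growth control included, triplicate runs, modal value reported.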

[4] = test system: Staphylococcus epidermidis; assay: Antibacterial activity against methicillin-resistant Staphylococcus epidermidis 57 after 24 hrs by microbroth dilution method; conditions: Staphylococcus epidermidis, 57, 24 h; how it was run: as §1
Pseudomonas aeruginosa [5] = assay: Antibacterial activity against Pseudomonas aeruginosa ATCC 9027 after 24 hrs by microbroth dilution method; conditions: ATCC 9027, 24 h; how it was run: as §1
Pseudomonas aeruginosa [6] = assay: Antibacterial activity against Pseudomonas aeruginosa isolate 1 after 24 hrs by microbroth dilution method; conditions: isolate 1, 24 h; how it was run: as §1
Staphylococcus aureus [7] = assay: Bactericidal activity against Staphylococcus aureus ATCC 6538 incubated for 24 hrs followed by replating on Mueller hinton agar plates and measured after 24 hrs; conditions: ATCC 6538, 24 h
How it was run: (§2)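 MBC follows the broth microdilution MIC step (MHB, 5×10^5 CFU mL⁻¹, 37 °C, 24 h). 15 µL from every clear MIC well is seeded onto Mueller Hinton agar and incubated 37 °C for 24 h. MBC is the lowest concentration giving no growth. At least three replicates, and modal value reported.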

Staphylococcus aureus [8] = assay: Bactericidal activity against methicillin-resistant Staphylococcus aureus 15 incubated for 24 hrs followed by replating on Mueller hinton agar plates and measured after 24 hrs; conditions: Staphylococcus aureus, 15, 24 h; how it was run: as §2
[9] = test system: Staphylococcus epidermidis; assay: Bactericidal activity against Staphylococcus epidermidis ATCC 35984 incubated for 24 hrs followed by replating on Mueller hinton agar plates and measured after 24 hrs; conditions: ATCC 35984, 24 h; how it was run: as §2
[10] = test system: Staphylococcus epidermidis; assay: Bactericidal activity against methicillin-resistant Staphylococcus epidermidis 57 incubated for 24 hrs followed by replating on Mueller hinton agar plates and measured after 24 hrs; conditions: Staphylococcus epidermidis, 57, 24 h; how it was run: as §2
Pseudomonas aeruginosa [11] = assay: Bactericidal activity against Pseudomonas aeruginosa ATCC 9027 incubated for 24 hrs followed by replating on Mueller hinton agar plates and measured after 24 hrs; conditions: ATCC 9027, 24 h
How it was run: (§3)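 MBC follows a broth microdilution MIC run (Mueller Hinton broth, 5×10^5 CFU mL⁻¹, 37 °C, 24 h). 15 µL from every clear well is seeded onto Mueller Hinton agar and incubated at 37 °C for 24 h. MBC is the lowest concentration giving no growth. At least three replicates, modal result used.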

Pseudomonas aeruginosa [12] = assay: Bactericidal activity against Pseudomonas aeruginosa isolate 1 incubated for 24 hrs followed by replating on Mueller hinton agar plates and measured after 24 hrs; conditions: isolate 1, 24 h; how it was run: as §3
[13] = test system: Staphylococcus epidermidis; assay: Potency index, ratio of ofloxacin MIC to test compound MIC for Staphylococcus epidermidis 57
[14] = test system: Staphylococcus epidermidis; assay: Potency index, ratio of ofloxacin MBC to test compound MBC for Staphylococcus epidermidis 57
Pseudomonas aeruginosa [15] = assay: Potency index, ratio of ofloxacin MBC to test compound MBC for Pseudomonas aeruginosa isolate 1
Staphylococcus aureus [16] = assay: Potency index, ratio of chloramphenicol MIC to test compound MIC for methicillin-resistant Staphylococcus aureus 15
Staphylococcus aureus [17] = assay: Potency index, ratio of chloramphenicol MBC to test compound MBC for methicillin-resistant Staphylococcus aureus 15
[18] = test system: Staphylococcus epidermidis; assay: Potency index, ratio of chloramphenicol MIC to test compound MIC for Staphylococcus epidermidis ATCC 35984
[19] = test system: Staphylococcus epidermidis; assay: Potency index, ratio of chloramphenicol MBC to test compound MBC for Staphylococcus epidermidis ATCC 35984
[20] = test system: Staphylococcus epidermidis; assay: Potency index, ratio of chloramphenicol MIC to test compound MIC for Staphylococcus epidermidis 57
[21] = test system: Staphylococcus epidermidis; assay: Potency index, ratio of chloramphenicol MBC to test compound MBC for Staphylococcus epidermidis 57
Pseudomonas aeruginosa [22] = assay: Potency index, ratio of chloramphenicol MIC to test compound MIC for Pseudomonas aeruginosa isolate 1
Pseudomonas aeruginosa [23] = assay: Potency index, ratio of chloramphenicol MBC to test compound MBC for Pseudomonas aeruginosa isolate 1
Staphylococcus aureus [24] = assay: Antibacterial activity against Staphylococcus aureus ATCC 6538 assessed as FIC index after overnight incubation in presence of ofloxacin by checkerboard assay
How it was run: (§4)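 Checkerboard combination of the calixarene with each antibiotic, each agent at final 2 to 0.015 times its MIC, giving 64 combinations. Inoculum prepared in Mueller Hinton broth and added at final 5×10^5 CFU mL⁻¹. Plates incubated overnight at 37 °C, then FICI calculated from the combination MICs.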

Staphylococcus aureus [25] = assay: Antibacterial activity against methicillin-resistant Staphylococcus aureus 15 assessed as FIC index after overnight incubation in presence of ofloxacin by checkerboard assay
How it was run: (§5)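 Checkerboard combinations of calixarene with antibiotic, each at final concentrations from 2 to 0.015 × its MIC, giving 64 combinations per plate. Inoculum prepared in MHB, final 5×10^5 CFU mL⁻¹. Incubated overnight at 37 °C. Fractional inhibitory concentration index calculated from the combination MICs.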

[26] = test system: Staphylococcus epidermidis; assay: Antibacterial activity against Staphylococcus epidermidis ATCC 35984 assessed as FIC index after overnight incubation in presence of ofloxacin by checkerboard assay; how it was run: as §4
[27] = test system: Staphylococcus epidermidis; assay: Antibacterial activity against methicillin-resistant Staphylococcus epidermidis 57 assessed as FIC index after overnight incubation in presence of ofloxacin by checkerboard assay; how it was run: as §5
Pseudomonas aeruginosa [28] = assay: Antibacterial activity against Pseudomonas aeruginosa ATCC 9027 assessed as FIC index after overnight incubation in presence of ofloxacin by checkerboard assay; how it was run: as §4
Pseudomonas aeruginosa [29] = assay: Antibacterial activity against Pseudomonas aeruginosa isolate 1 assessed as FIC index after overnight incubation in presence of ofloxacin by checkerboard assay; how it was run: as §4
Staphylococcus aureus [30] = assay: Antibacterial activity against Staphylococcus aureus ATCC 6538 assessed as FIC index after overnight incubation in presence of chloramphenicol by checkerboard assay; how it was run: as §4
[31] = test system: Staphylococcus epidermidis; assay: Antibacterial activity against Staphylococcus epidermidis ATCC 35984 assessed as FIC index after overnight incubation in presence of chloramphenicol by checkerboard assay; how it was run: as §5
Pseudomonas aeruginosa [32] = assay: Antibacterial activity against Pseudomonas aeruginosa ATCC 9027 assessed as FIC index after overnight incubation in presence of chloramphenicol by checkerboard assay; how it was run: as §4
Pseudomonas aeruginosa [33] = assay: Antibacterial activity against Pseudomonas aeruginosa isolate 1 assessed as FIC index after overnight incubation in presence of chloramphenicol by checkerboard assay; how it was run: as §4
Staphylococcus aureus [34] = assay: Antibacterial activity against Staphylococcus aureus ATCC 6538 assessed as FIC index after overnight incubation in presence of tetracycline by checkerboard assay; how it was run: as §4
Staphylococcus aureus [35] = assay: Antibacterial activity against methicillin-resistant Staphylococcus aureus 15 assessed as FIC index after overnight incubation in presence of tetracycline by checkerboard assay; how it was run: as §5
[36] = test system: Staphylococcus epidermidis; assay: Antibacterial activity against methicillin-resistant Staphylococcus epidermidis 57 assessed as FIC index after overnight incubation in presence of tetracycline by checkerboard assay; how it was run: as §5
Pseudomonas aeruginosa [37] = assay: Antibacterial activity against Pseudomonas aeruginosa ATCC 9027 assessed as FIC index after overnight incubation in presence of tetracycline by checkerboard assay; how it was run: as §5
Pseudomonas aeruginosa [38] = assay: Antibacterial activity against Pseudomonas aeruginosa isolate 1 assessed as FIC index after overnight incubation in presence of tetracycline by checkerboard assay; how it was run: as §4

CCCOc1c2cc(C[N+](C)(CCO)CCO)cc1Cc1cc(C[N+](C)(CCO)CCO)cc(c1OCCC)Cc1cc(C[N+](C)(CCO)CCO)cc(c1OCCC)Cc1cc(C[N+](C)(CCO)CCO)cc(c1OCCC)C2.[Cl-].[Cl-].[Cl-].[Cl-]
MIC (Staphylococcus aureus [1]): 4 µg/mL | MIC (Staphylococcus aureus [2]): 4 µg/mL | MIC [3]: 4 µg/mL | MIC [4]: 4 µg/mL | MIC (Pseudomonas aeruginosa [5]): 128 µg/mL | MIC (Pseudomonas aeruginosa [6]): 256 µg/mL | MBC (Staphylococcus aureus [7]): 8 µg/mL | MBC (Staphylococcus aureus [8]): 8 µg/mL | MBC [9]: 8 µg/mL | MBC [10]: 8 µg/mL | MBC (Pseudomonas aeruginosa [11]): 256 µg/mL | MBC (Pseudomonas aeruginosa [12]): 256 µg/mL | Ratio [13]: 131 | Ratio [14]: 262 | Ratio (Pseudomonas aeruginosa [15]): 2 | Ratio (Staphylococcus aureus [16]): 2 | Ratio (Staphylococcus aureus [17]): 16 | Ratio [18]: 4 | Ratio [19]: 16 | Ratio [20]: 2 | Ratio [21]: 32 | Ratio (Pseudomonas aeruginosa [22]): 2 | Ratio (Pseudomonas aeruginosa [23]): 4 | fractional inhibitory concentration index (FICI) (Staphylococcus aureus [24]): 1.25 | fractional inhibitory concentration index (FICI) (Staphylococcus aureus [25]): 1 | fractional inhibitory concentration index (FICI) [26]: 1.25 | fractional inhibitory concentration index (FICI) [27]: 1 | fractional inhibitory concentration index (FICI) (Pseudomonas aeruginosa [28]): 1.06 | fractional inhibitory concentration index (FICI) (Pseudomonas aeruginosa [29]): 0.62 | fractional inhibitory concentration index (FICI) (Staphylococcus aureus [30]): 1.12 | fractional inhibitory concentration index (FICI) [31]: 1.03 | fractional inhibitory concentration index (FICI) (Pseudomonas aeruginosa [32]): 0.62 | fractional inhibitory concentration index (FICI) (Pseudomonas aeruginosa [33]): 0.53 | fractional inhibitory concentration index (FICI) (Staphylococcus aureus [34]): 1.48 | fractional inhibitory concentration index (FICI) (Staphylococcus aureus [35]): 1.03 | fractional inhibitory concentration index (FICI) [36]: 1.03 | fractional inhibitory concentration index (FICI) (Pseudomonas aeruginosa [37]): 1.06 | fractional inhibitory concentration index (FICI) (Pseudomonas aeruginosa [38]): 0.56

O=C(N[C@H](CO)[C@H](O)c1ccc([N+](=O)[O-])cc1)C(Cl)Cl [CHLORAMPHENICOL]
MIC (Staphylococcus aureus [1]): 4 µg/mL (≈ 12.4 µM) | MIC (Staphylococcus aureus [2]): 8 µg/mL (≈ 24.8 µM) | MIC [3]: 16 µg/mL (≈ 49.5 µM) | MIC [4]: 8 µg/mL (≈ 24.8 µM) | MIC (Pseudomonas aeruginosa [5]): 64 µg/mL (≈ 198 µM) | MIC (Pseudomonas aeruginosa [6]): 512 µg/mL (≈ 1580 µM) | MBC (Staphylococcus aureus [7]): 8 µg/mL (≈ 24.8 µM) | MBC (Staphylococcus aureus [8]): 128 µg/mL (≈ 396 µM) | MBC [9]: 128 µg/mL (≈ 396 µM) | MBC [10]: 256 µg/mL (≈ 792 µM) | MBC (Pseudomonas aeruginosa [11]): 128 µg/mL (≈ 396 µM) | MBC (Pseudomonas aeruginosa [12]): 1020 µg/mL (≈ 3170 µM)

CC1COc2c(N3CCN(C)CC3)c(F)cc3c(=O)c(C(=O)O)cn1c23 (stereo not drawn) [OFLOXACIN]
MIC (Staphylococcus aureus [1]): 0.25 µg/mL (≈ 0.692 µM) | MIC (Staphylococcus aureus [2]): 512 µg/mL (≈ 1420 µM) | MIC [3]: 0.25 µg/mL (≈ 0.692 µM) | MIC [4]: 512 µg/mL (≈ 1420 µM) | MIC (Pseudomonas aeruginosa [6]): 256 µg/mL (≈ 708 µM) | MBC (Staphylococcus aureus [7]): 0.5 µg/mL (≈ 1.38 µM) | MBC (Staphylococcus aureus [8]): > 2050 µg/mL | MBC [9]: 0.5 µg/mL (≈ 1.38 µM) | MBC [10]: > 2050 µg/mL | MBC (Pseudomonas aeruginosa [11]): 2 µg/mL (≈ 5.53 µM) | MBC (Pseudomonas aeruginosa [12]): 512 µg/mL (≈ 1420 µM)

CN(C)[C@@H]1C(O)=C(C(N)=O)C(=O)[C@@]2(O)C(O)=C3C(=O)c4c(O)cccc4[C@@](C)(O)[C@H]3C[C@@H]12 [TETRACYCLINE]
MIC (Staphylococcus aureus [1]): 0.125 µg/mL (≈ 0.281 µM) | MIC (Staphylococcus aureus [2]): 1 µg/mL (≈ 2.25 µM) | MIC [3]: 0.5 µg/mL (≈ 1.13 µM) | MIC [4]: 1 µg/mL (≈ 2.25 µM) | MIC (Pseudomonas aeruginosa [5]): 16 µg/mL (≈ 36 µM) | MIC (Pseudomonas aeruginosa [6]): 16 µg/mL (≈ 36 µM) | MBC (Staphylococcus aureus [7]): 4 µg/mL (≈ 9 µM) | MBC (Staphylococcus aureus [8]): 16 µg/mL (≈ 36 µM) | MBC [9]: 8 µg/mL (≈ 18 µM) | MBC [10]: 16 µg/mL (≈ 36 µM) | MBC (Pseudomonas aeruginosa [11]): 32 µg/mL (≈ 72 µM) | MBC (Pseudomonas aeruginosa [12]): 32 µg/mL (≈ 72 µM)
